Experimental data taken from ChEMBL document CHEMBL2040757, “New N-arylamino biquinoline derivatives: synthesis, antimicrobial, antituberculosis, and antimalarial evaluation” (Eur J Med Chem, 2012).
Converted amounts (≈) assume the structure as drawn.

Tests used:
Vibrio cholerae = experiment: Antibacterial activity against Vibrio cholerae MTCC 3906 by broth microdilution method; format: functional
Bacillus subtilis = experiment: Antibacterial activity against Bacillus subtilis MTCC 441 by broth microdilution method; format: functional
Method in brief: (§1)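 Broth microdilution per NCCLS, with serial dilutions in Mueller Hinton broth and DMSO as diluent. Tubes were incubated overnight at 37 °C. MIC was the lowest concentration giving no visible growth, with the control organism's MIC read to verify concentrations. Tubes without growth were subcultured overnight at 37 °C to judge bacteriostatic versus bactericidal action.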

[1] = tested on: Mycobacterium tuberculosis; experiment: Growth inhibition of Mycobacterium tuberculosis H37Rv at 6.25 ug/mL after 12 to 28 days relative to control; format: functional
Plasmodium falciparum = experiment: Antimalarial activity against trophozoite stage of chloroquine-sensitive Plasmodium falciparum 3D7 infected in human erythrocytes after 48 hrs; format: functional, organism-based; conditions: 3D7, 48 h
Method in brief: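 Parasites were kept in continuous culture in A+ human erythrocytes in RPMI with 10% human serum. Sorbitol-synchronized trophozoites at 1–2% parasitaemia and 2.5% haematocrit were exposed to serial dilutions (maximum 1 mg/ml; 0.02% final DMSO) for 48 h at 37 °C. Growth inhibition was measured; chloroquine and quinine served as positive controls. IC50 came from duplicate experiments.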

Streptococcus pneumoniae = experiment: Antibacterial activity against Streptococcus pneumoniae MTCC 1936 by broth microdilution method; format: functional; method in brief: as §1
Candida albicans = experiment: Antifungal activity against Candida albicans MTCC 227 by broth microdilution method; format: functional
Aspergillus fumigatus = experiment: Antifungal activity against Aspergillus fumigatus MTCC 3008 by broth microdilution method; format: functional
Salmonella typhi = experiment: Antibacterial activity against Salmonella typhi MTCC 98 by broth microdilution method; format: functional, Salmonella enterica subsp. enterica serovar Typhi; conditions: Salmonella enterica
Escherichia coli = experiment: Antibacterial activity against Escherichia coli MTCC 443 by broth microdilution method; format: functional; method in brief: as §1
Clostridium tetani = experiment: Antibacterial activity against Clostridium tetani MTCC 449 by broth microdilution method; format: functional

Row | Structure (SMILES) | MIC (Vibrio cholerae) [µg/mL] | MIC (Bacillus subtilis) [µg/mL] | inhibition at 6.25 µg/mL [1] [%] | IC50 (Plasmodium falciparum) [µg/mL] | MIC (Streptococcus pneumoniae) [µg/mL] | MIC (Candida albicans) [µg/mL] | MIC (Aspergillus fumigatus) [µg/mL] | MIC (Salmonella typhi) [µg/mL] | MIC (Escherichia coli) [µg/mL] | MIC (Clostridium tetani) [µg/mL]
1 | Cc1ccc2nc(Cl)c(C3C(C#N)=C(N)N(Nc4ccc(Cl)cc4)C4=C3C(=O)CC(C)(C)C4)cc2c1 (stereo not given) | 200 (≈ 386 µM) | 500 (≈ 964 µM) | 15 | 0.008 (≈ 0.0154 µM) | 250 (≈ 482 µM) | 500 (≈ 964 µM) | 1000 (≈ 1930 µM) | 200 (≈ 386 µM) | 100 (≈ 193 µM) | 250 (≈ 482 µM)
2 | COc1ccc(NN2C(N)=C(C#N)C(c3cc4cc(C)ccc4nc3Cl)C3=C2CC(C)(C)CC3=O)cc1 (stereo not given) | 500 (≈ 973 µM) | 200 (≈ 389 µM) | 3 | 0.54 (≈ 1.05 µM) | 100 (≈ 195 µM) | > 1000 | > 1000 | 500 (≈ 973 µM) | 250 (≈ 486 µM) | 500 (≈ 973 µM)
3 | COc1ccc(NN2C(N)=C(C#N)C(c3cc4cc(OC)ccc4nc3Cl)C3=C2CC(C)(C)CC3=O)cc1 (stereo not given) | 62.5 (≈ 118 µM) | 200 (≈ 377 µM) | 7 | 0.019 (≈ 0.0358 µM) | 25 (≈ 47.2 µM) | 500 (≈ 943 µM) | 500 (≈ 943 µM) | 50 (≈ 94.3 µM) | 100 (≈ 189 µM) | 200 (≈ 377 µM)
